One compound from ChEMBL document CHEMBL1156239, “Synthesis, anticonvulsant and antimicrobial activities of some new 2-acetylnaphthalene derivatives” (Bioorg Med Chem, 2010) can be followed below.

The structures appear in SMILES notation. Active and inactive are the calls of the source. The rule behind the calls is not given here.

Data set [1] has as its system Rattus norvegicus. The data set can be described thus: Anticonvulsant activity in Sprague-Dawley rat assessed as inhibition of maximal electroshock-induced seizures at 30 mg/kg, po after 1 hr. Format: functional, organism-based. Details: dose 30 mg/kg. An outline of the steps:
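Male albino Sprague-Dawley rats (105–130 g) given a single oral 30 mg/kg dose suspended in 0.5% methylcellulose; MES (60 Hz, 150 mA, 0.2 s, tetracaine-anesthetized eyes) at 0.25, 0.5, 1, 2 and 4 h; 4 rats per time point; scored protected/tested.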
(In general: In the maximal electroshock model the usual endpoint is tonic extension of the hind limbs.)

Data set [2] has as its system Rattus norvegicus. The data set is described as follows: Anticonvulsant activity in Sprague-Dawley rat assessed as inhibition of maximal electroshock-induced seizures at 30 mg/kg, ip. Format: functional, organism-based. Details: dose 30 mg/kg.
For data set [3], the system named is Mus musculus. The data set is described as follows: Anticonvulsant activity in CF1 mouse assessed as time to peak effect for inhibition of maximal electroshock-induced seizures at 70 mg/kg, ip after 4 hrs. Format: functional, organism-based. Details: dose 70 mg/kg.
Data set [4] concerns Mus musculus. The data set can be described thus: Anticonvulsant activity in CF1 mouse assessed as time to peak effect for inhibition of maximal electroshock-induced seizures at 35 mg/kg, ip after 2 hrs. Format: functional, organism-based. Also on record: dose 35 mg/kg.
A short description of data set [5]: Neurotoxicity in ip dosed CF1 mouse after 0.25 hrs by rotarod test. The class given is toxicity, organism-based. The settings on record: in vivo. Summed up:
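TD50 was determined at the time of peak effect in male albino animals. Compound was suspended in 0.5% methylcellulose and given ip. Neurotoxicity was read by rotarod in CF#1 mice and by positional sense, gait and stance in Sprague-Dawley rats. Groups of at least 8 received graded doses spanning 0–100% toxicity.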

In data set [6] the test system is Mus musculus. The data set can be described thus: Anticonvulsant activity in CF1 mouse assessed as inhibition of maximal electroshock-induced seizures at 300 mg/kg, ip after 0.5 hrs. Format: functional, organism-based. Details: dose 300 mg/kg. An outline of the steps: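 Male albino CF#1 mice (18–25.5 g), compound suspended in 0.5% methylcellulose, given ip 0.5 h or 4 h before test. Eyes treated with 0.5% tetracaine HCl in saline; corneal-type MES at 60 Hz, 50 mA for 0.2 s; protection scored as animals protected/tested.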

The test system of data set [7] is Rattus norvegicus. The data set is described as follows: Neurotoxicity in Sprague-Dawley rat at 30 mg/kg, po after 0.5 hrs by rotarod test. The conditions noted are these: in vivo. Format: toxicity, organism-based. Details: dose 30 mg/kg, route oral. (In general: In the rotarod test animals must keep their balance on a rotating rod.)
Data set [8] has as its system Mus musculus. The data set can be described thus: Neurotoxicity in CF1 mouse at 100 mg/kg, ip after 0.5 hrs by rotarod test. The class given is toxicity, organism-based. Details: dose 100 mg/kg, route intraperitoneal. The conditions noted are these: in vivo. An outline of the steps:
(§1)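 Male albino CF#1 mice (18–25.5 g) dosed ip with compound suspended in 0.5% methylcellulose, 0.5 h or 4 h before testing; neurotoxicity assessed by rotarod, scored as number toxic/number tested.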

Data set [9] in a line: Therapeutic index, ratio of TD50 for Sprague-Dawley rat to ED50 for Sprague-Dawley rat. An outline of the steps:
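Ratio of TD50 to ED50, both from ip dosing at the time of peak effect, with groups of at least 8 per dose and Finney probit analysis. […] Toxicity was read by rotarod in mice and by positional sense, gait and stance in rats.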

In data set [10] the test system is Rattus norvegicus. The data set is described as follows: Neurotoxicity in Sprague-Dawley rat at 30 mg/kg, po after 1 hr by rotarod test. Format: toxicity, organism-based. Details: dose 30 mg/kg, route oral. The conditions noted are these: in vivo.
Data set [11] relates to Mus musculus. The data set can be described thus: Neurotoxicity in CF1 mouse assessed as ability to grasp rotarod at 300 mg/kg, ip after 4 hrs by rotarod test. Also on record: dose 300 mg/kg, route intraperitoneal. The conditions noted are these: in vivo. The class given is toxicity, organism-based. An outline of the steps:
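Male albino CF#1 mice (18–25.5 g), free access to food and water except during testing, under NINDS Anticonvulsant Screening Program procedures. Compounds were suspended in 0.5% methylcellulose and given ip. Neurotoxicity was scored by rotarod 0.5 h and 4 h after dosing, at screening doses of 30, 100 or 300 mg/kg. Results are reported as affected/tested animals.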

The test system of data set [12] is Rattus norvegicus. The data set is described as follows: Neurotoxicity in Sprague-Dawley rat at 30 mg/kg, ip after 1 hr by rotarod test. Format: toxicity, organism-based. Also on record: dose 30 mg/kg, route intraperitoneal. The settings on record: in vivo.
In data set [13] the test system is Mus musculus. The data set can be described thus: Neurotoxicity in CF1 mouse assessed as ability to grasp rotarod at 300 mg/kg, ip after 0.5 hrs by rotarod test. Format: toxicity, organism-based. Details: dose 300 mg/kg, route intraperitoneal. The conditions noted are these: in vivo. Summed up: as §1
The subject of data set [14] is Mus musculus. The data set can be described thus: Anticonvulsant activity in CF1 mouse assessed as time to peak effect for inhibition of maximal electroshock-induced seizures at 23 mg/kg, ip after 1 hr. Format: functional, organism-based. Details: dose 23 mg/kg.

On to `CC(C)CC(=O)OC(Cn1ccnc1)c1ccc2ccccc2c1` (centres undefined), for which the inhibition entry in data set [1] is “inactive”. The inhibition result in [2] and in [6] was “Active” throughout. In addition, the outcome in data set [3], in data set [4] and in [14] was inactive. Also, the TD50 at 0.25 h in data set [5] was 124 mg/kg. The Activity entry in data set [7] was “Non-toxic”; in data set [8], “Non-toxic”; in data set [10], “Non-toxic”; in [11], “Toxic”; in [12], “Non-toxic”; in data set [13], “Toxic”. For the same compound, the selectivity ratio in data set [9] was 2.76.

Usually TD50 stands for the 50% point of the dose-response relation for the toxic effect studied. A low value points to harm at a small dose.
